Laboratory results from ChEMBL document CHEMBL4354865 (J Med Chem, 2020).
Active and inactive are the calls of the source. No cut-off for these calls is given here.

Columns and labels:
[1] = target: T1, Indoleamine 2,3-dioxygenase 1 (Homo sapiens, UniProt P14902); experiment: Inhibition of IDO1 in IFNgamma-stimulated human A375 cells assessed as reduction in L-Kyn level at 1 uM measured after 48 hrs by HPLC analysis relative to control
Summary of the method: (§1)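 A375 cells, unstimulated or stimulated with recombinant human IFN-γ, were left untreated or treated with 1 µM compound for 48 h. L-Kyn was measured by HPLC and cell viability was assessed.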
Target sequence in this assay (P14902 whole entry, looked up): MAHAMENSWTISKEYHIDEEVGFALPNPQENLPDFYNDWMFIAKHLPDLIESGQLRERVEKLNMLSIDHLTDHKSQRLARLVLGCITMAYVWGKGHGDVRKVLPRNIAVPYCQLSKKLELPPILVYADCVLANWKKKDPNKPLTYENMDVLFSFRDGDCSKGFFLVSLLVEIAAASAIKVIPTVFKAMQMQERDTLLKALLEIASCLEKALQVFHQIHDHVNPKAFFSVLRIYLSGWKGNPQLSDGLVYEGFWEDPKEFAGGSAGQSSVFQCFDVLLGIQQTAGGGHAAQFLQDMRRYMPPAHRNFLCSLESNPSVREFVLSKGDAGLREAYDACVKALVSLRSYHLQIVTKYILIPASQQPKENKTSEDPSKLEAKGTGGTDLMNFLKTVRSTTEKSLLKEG

[2] = Cytotoxicity against human A375 cells assessed as cell viability at 1 uM measured after 48 hrs by MTT assay relative to control; assay type: cell-based, A-375; conditions: read-out: Activity; summary of the method: as §1
[3] = target: T1, Indoleamine 2,3-dioxygenase 1; experiment: Inhibition of IDO1 in PDAC patient derived suppressive monocytes co-cultured with human PBMC assessed as reduction in anti-CD3/anti-CD28-stimulated CD3+T cell proliferation at 30 uM preincubated for 4 days followed by co-culturing of monocytes and measured after 24 hrs by flow cytometric analysis
Target sequence in this assay (P14902 whole entry, looked up): as above

Mus musculus [4] = experiment: In vivo inhibition of IDO1 in BALB/c mouse assessed as reduction in L-kyn level at 10 mg/kg, iv measured up to 30 mins by LC-HRMS analysis; assay type: functional, organism-based
Summary of the method: (§2)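 After a single 10 mg/kg i.v. dose in mice, plasma L-Kyn was measured at 0, 2, 5, 15 and 30 min and at 8 h post-injection, and compared with basal level.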

[5] = target: T1, Indoleamine 2,3-dioxygenase 1; experiment: Selectivity ratio of IC50 for IDO1 in IFNgamma-stimulated human DAN-G cells to IC50 for IDO1 in IFNgamma-stimulated human HepG2 cells
Target sequence in this assay (P14902 whole entry, looked up): as above

[6] = Drug metabolism in CD-1 mouse liver microsomes assessed as benzimidazole oxidation at 50 uM measured after 1 hr by LC-HRMS analysis; assay type: ADME, Microsome
[7] = target: T1, Indoleamine 2,3-dioxygenase 1; experiment: Inhibition of IDO1 in IFNgamma-stimulated human HepG2 cells assessed as reduction in L-Kyn level measured after 48 hrs by HPLC analysis; assay type: cell-based
Target sequence in this assay (P14902 whole entry): as the sequence (P14902 whole entry, looked up) above

Monocyte [8] = experiment: Effect on anti-CD3/anti-CD28-stimulated CD3+T cell proliferation in PDAC patient derived non-suppressive monocytes co-cultured with human PBMC at 30 uM preincubated for 4 days followed by co-culturing of monocytes and measured after 24 hrs by flow cytometric analysis; assay type: cell-based
Summary of the method: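 PDAC patient monocytes (suppressive or non-suppressive) were pre-treated with 30 µM compound or DMSO, then co-cultured for 4 days with Cell Trace-labelled activated CD3+ T cells. T-cell proliferation was read from proliferation peaks and normalized to activated T cells cultured without myeloid cells. Data are mean ± SEM; Mann-Whitney test.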

[9] = target: T1, Indoleamine 2,3-dioxygenase 1; experiment: Inhibition of IDO1 in IFNgamma-stimulated human MCF7 cells assessed as reduction in L-Kyn level measured after 48 hrs by HPLC analysis; assay type: cell-based
Target sequence in this assay (P14902 whole entry): as the sequence (P14902 whole entry, looked up) above

[10] = Drug metabolism in CD-1 mouse liver microsomes assessed as oxidative N-dealkylation at 50 uM measured after 1 hr by LC-HRMS analysis; assay type: ADME, Microsome
Monocyte [11] = experiment: Cytotoxicity against human monocytes assessed as reduction in cell viability at 30 uM measured after 24 hrs by Annexin-V APC/7-AAD staining based flow cytometric analysis
Summary of the method: (§3)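 Monocytes from healthy donors (n=3) and from PDAC patients (n=3) were treated for 24 h, with DMSO as control. Viability was normalized to untreated cells. Healthy-donor cells received a range of concentrations; PDAC cells received 30 µM.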

[12] = target: T1, Indoleamine 2,3-dioxygenase 1; experiment: Binding affinity to NT650-NHS fluorophore-labeled recombinant human N-terminal His-tagged IDO1 expressed in Escherichia coli measured after 10 mins by microscale thermophoresis assay
Target sequence in this assay (P14902 whole entry): as the sequence (P14902 whole entry, looked up) above

[13] = target: Indoleamine 2,3-dioxygenase 1 (Mus musculus, UniProt P28776); experiment: Inhibition of mouse IDO1 transfected in P815 cells assessed as reduction in L-Kyn level measured after 16 hrs by HPLC analysis; assay type: cell-based
Summary of the method: (§4)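 P815 mastocytoma cells stably expressing mouse IDO1 (P1.IDO1) or TDO (P1.TDO) were treated with serial dilutions for 16 h. L-Kyn secreted into the culture supernatant was quantified by HPLC, and an IC50 was determined in each line.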

[14] = target: T1, Indoleamine 2,3-dioxygenase 1; experiment: Selectivity ratio of IC50 for IDO1 in IFNgamma-stimulated human DAN-G cells to IC50 for IDO1 in IFNgamma-stimulated human MCF7 cells
Target sequence in this assay (P14902 whole entry, looked up): as above

[15] = target: T1, Indoleamine 2,3-dioxygenase 1; experiment: Inhibition of IDO1 in IFNgamma-stimulated human A375 cells assessed as reduction in L-Kyn level at 10 uM measured after 48 hrs by HPLC analysis relative to control
Summary of the method: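 Screen in melanoma A375 cells, which express IDO1 when treated with recombinant human IFN-γ. Cells were left untreated or given 10 µM compound for 48 h. L-Kyn was then measured. Cell viability was also checked.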
Target sequence in this assay (P14902 whole entry, looked up): as above

[16] = Inhibition of CYP450 in rat liver microsomes assessed as reduction in aminopyrine N-demethylase activity preincubated for 3 mins followed by NADPH addition and measured after 15 mins by iodometric titration method; assay type: ADME
Summary of the method: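 CYP inhibition read by aminopyrine N-demethylase activity, with IC50 determined from concentration–response curves. Ketoconazole (CYP3A inhibitor) served as reference.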

[17] = target: T1, Indoleamine 2,3-dioxygenase 1; experiment: Inhibition of IDO1 in IFNgamma-stimulated human HeLa cells assessed as reduction in L-Kyn level measured after 48 hrs by HPLC analysis; assay type: cell-based
Target sequence in this assay (P14902 whole entry): as the sequence (P14902 whole entry, looked up) above

[18] = target: Tryptophan 2,3-dioxygenase (Mus musculus, UniProt P48776); experiment: Inhibition of mouse TDO transfected in P815 cells assessed as reduction in L-Kyn level measured after 16 hrs by HPLC analysis; assay type: cell-based; summary of the method: as §4
[19] = target: T1, Indoleamine 2,3-dioxygenase 1; experiment: Selectivity ratio of IC50 for IDO1 in IFNgamma-stimulated human DAN-G cells to IC50 for IDO1 in IFNgamma-stimulated human LXF-289 cells
Target sequence in this assay (P14902 whole entry, looked up): as above

[20] = Metabolic stability in CD-1 mouse liver microsomes assessed as parent compound remaining at 50 uM measured after 1 hr in presence of NADPH generating system by UV-LC/MS analysis; assay type: ADME, Microsome; conditions: read-out: Stability
Summary of the method: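 Mouse liver microsomes activated with NADPH. Residual parent compound was measured after 1 h incubation.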

Monocyte [21] = experiment: Cytotoxicity against PDAC patient derived monocytes assessed as reduction in cell viability at 30 uM measured after 24 hrs by Annexin-V APC/7-AAD staining based flow cytometric analysis; conditions: human; summary of the method: as §3
[22] = target: T1, Indoleamine 2,3-dioxygenase 1; experiment: Selectivity ratio of IC50 for IDO1 in IFNgamma-stimulated human DAN-G cells to IC50 for IDO1 in IFNgamma-stimulated human HeLa cells
[23] = Metabolic stability in CD-1 mouse liver microsomes assessed as parent compound remaining at 50 uM measured after 1 hr in presence of NADPH by UV-LC/MS analysis
[24] = target: T1, Indoleamine 2,3-dioxygenase 1; experiment: Inhibition of IDO1 in IFNgamma-stimulated human LXF-289 cells assessed as reduction in L-Kyn level measured after 48 hrs by HPLC analysis
Target sequence in this assay (P14902 whole entry): as the sequence (P14902 whole entry, looked up) above

[25] = target: T1, Indoleamine 2,3-dioxygenase 1; experiment: Selectivity ratio of IC50 for IDO1 in IFNgamma-stimulated human DAN-G cells to IC50 for IDO1 in IFNgamma-stimulated human A375 cells
[26] = target: T1, Indoleamine 2,3-dioxygenase 1; experiment: Inhibition of IDO1 in IFNgamma-stimulated human DAN-G cells assessed as reduction in L-Kyn level measured after 48 hrs by HPLC analysis; assay type: cell-based
Target sequence in this assay (P14902 whole entry): as the sequence (P14902 whole entry, looked up) above

Mus musculus [27] = experiment: In vivo inhibition of IDO1 in BALB/c mouse assessed as reduction in L-kyn level at 10 mg/kg, iv measured after 8 hrs by LC-HRMS analysis; assay type: functional, organism-based; summary of the method: as §2
[28] = target: T1, Indoleamine 2,3-dioxygenase 1; experiment: Inhibition of IDO1 in IFNgamma-stimulated human A375 cells assessed as reduction in L-Kyn level measured after 48 hrs by HPLC analysis
[29] = Chemical stability of the compound; assay type: physicochemical
[30] = Inhibition of CYP3A in rat liver microsomes assessed as reduction in aminopyrine N-demethylase activity preincubated for 3 mins followed by NADPH addition and measured after 15 mins by iodometric titration method; assay type: ADME
Summary of the method: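 IC50 derived by fitting concentration–response curves for inhibition of aminopyrine N-demethylase activity, with ketoconazole run as the reference CYP3A inhibitor.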

Chain of Tryptophan 2,3-dioxygenase (P48776 whole entry): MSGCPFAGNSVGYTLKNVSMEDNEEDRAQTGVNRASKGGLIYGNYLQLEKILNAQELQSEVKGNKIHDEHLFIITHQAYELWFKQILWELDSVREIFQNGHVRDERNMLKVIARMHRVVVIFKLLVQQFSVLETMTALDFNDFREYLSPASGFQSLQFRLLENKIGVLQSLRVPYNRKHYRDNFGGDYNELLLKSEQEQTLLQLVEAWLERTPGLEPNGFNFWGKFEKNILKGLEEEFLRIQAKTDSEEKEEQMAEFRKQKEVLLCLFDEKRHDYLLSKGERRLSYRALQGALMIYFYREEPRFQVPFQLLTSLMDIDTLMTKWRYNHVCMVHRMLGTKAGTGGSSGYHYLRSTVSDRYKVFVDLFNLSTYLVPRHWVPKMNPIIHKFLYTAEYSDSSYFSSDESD
Chain of Indoleamine 2,3-dioxygenase 1 (Mus musculus, UniProt P28776) (P28776 whole entry): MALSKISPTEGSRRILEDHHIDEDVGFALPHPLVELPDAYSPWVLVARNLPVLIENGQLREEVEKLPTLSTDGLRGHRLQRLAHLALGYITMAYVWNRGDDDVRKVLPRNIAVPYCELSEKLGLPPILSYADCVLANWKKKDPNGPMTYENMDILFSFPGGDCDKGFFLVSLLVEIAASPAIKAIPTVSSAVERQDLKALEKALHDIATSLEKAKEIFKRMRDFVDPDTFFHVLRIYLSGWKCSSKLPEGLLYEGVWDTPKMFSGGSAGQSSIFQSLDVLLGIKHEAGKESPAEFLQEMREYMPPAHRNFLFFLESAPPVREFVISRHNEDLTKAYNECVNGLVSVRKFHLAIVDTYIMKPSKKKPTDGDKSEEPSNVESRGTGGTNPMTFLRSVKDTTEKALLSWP

`O=C(NCc1cccc(Cn2cnc3ccccc32)c1)c1ccc[nH]1` gave an inhibition [1] of 72% and a viability at 48 h, 1 µM [2] of 94%.

For `O=C(NCc1cccc(Cn2cnc3ccccc32)c1)c1ccc(C(F)(F)F)cc1`, the inhibition [1] was 81% and the viability at 48 h, 1 µM [2] was 97%.

In the case of `O=C(NCc1cccc(Cn2cnc3ccccc32)c1)c1cc(Br)c[nH]1`, the inhibition [3] is reported as “Active”, the inhibition (Mus musculus [4]) is reported as “Active” and the Ratio IC50 [5] is reported as greater than 1. For the same molecule, the Drug metabolism [6] was “Metabolite_Detected”, the IC50 [7] was 43 nM and the Activity (Monocyte [8]) was “Non-Toxic”. The inhibition [1] was 96%, the IC50 [9] was 21 nM and the Drug metabolism [10] was “Metabolite_Detected”. The Activity (Monocyte [11]) was “Non-Toxic”, the Kd [12] was 550 nM and the IC50 [13] was 12.7 nM. The Ratio IC50 [14] was greater than 1, the inhibition [15] was greater than 30% and the IC50 [16] was 67.7 µM. For the same molecule, the IC50 [17] was 64 nM, the IC50 [18] was 5.46 µM and the Ratio IC50 [19] was greater than 1. For the same molecule, the remaining at 1 h, 50 µM [20] was 32%, the Activity (Monocyte [21]) was “Non-Toxic” and the viability at 48 h, 1 µM [2] was 85 to 100%. The Ratio IC50 [22] was greater than 1, the remaining at 1 h, 50 µM [23] was 32% and the IC50 [24] was 14 nM. The Ratio IC50 [25] was greater than 1, the IC50 [26] was 605 nM and the inhibition (Mus musculus [27]) was “inactive”.

In the case of `O=C(NCc1cccc(Cn2cnc3ccccc32)c1)c1ccc(Br)cc1`, the inhibition [1] is reported as 98%, the IC50 [28] is reported as 134 nM and the viability at 48 h, 1 µM [2] is reported as 96%.

With `O=C(NCc1cccc(Cn2cnc3ccc(Br)cc32)c1)c1cc(Br)c[nH]1` the inhibition [1] was 98%, the IC50 [28] was 19 nM and the viability at 48 h, 1 µM [2] was 99%. The Stability [29] was “Unstable”.

In the case of `Cc1ccc(C(=O)NCc2cccc(Cn3cnc4ccccc43)c2)cc1`, the inhibition [1] is reported as 88%, the IC50 [28] is reported as 327 nM and the viability at 48 h, 1 µM [2] is reported as 94%.

Work on `O=C(NCc1cccc(Cn2cnc3ccccc32)c1)c1ccc(Cl)cc1` yielded an inhibition [1] of 99%, an IC50 [28] of 477 nM and a viability at 48 h, 1 µM [2] of 96%.

`CC(=O)NCC(=O)NCc1cccc(Cn2cnc3ccccc32)c1` showed an inhibition [1] of 0% and a viability at 48 h, 1 µM [2] of 100%.

For `N#Cc1ccc(C(=O)NCc2cccc(Cn3cnc4ccccc43)c2)cc1`, the Drug metabolism [6] was “Metabolite_Detected”, the inhibition [1] was 88% and the IC50 [9] was 110 nM. For the same molecule, the Drug metabolism [10] was “Metabolite_Detected”, the IC50 [13] was 112 nM and the IC50 [28] was 90 nM. For the same molecule, the “inhibition (INH)” value ([16]; rat, microsomes, 0.25 h) was “Not Active”, the IC50 [18] was 32.3 µM and the remaining at 1 h, 50 µM [20] was 59%. For the same molecule, the viability at 48 h, 1 µM [2] was 100%, the remaining at 1 h, 50 µM [23] was 59% and the IC50 [26] was 1940 nM.

Molecule `Cc1ccc2[nH]c(C(=O)NCc3cccc(Cn4cnc5ccccc54)c3)cc2c1` has an inhibition [1] of 90%, an IC50 [28] of 636 nM and a viability at 48 h, 1 µM [2] of 99%.

With `CC(=O)N1CCN(c2ccc(OCC3COC(Cn4ccnc4)(c4ccc(Cl)cc4Cl)O3)cc2)CC1` (centres undefined) [KETOCONAZOLE] the IC50 [30] was 6.4 µM.

In the case of `O=C(NCc1cccc(Cn2cnc3ccccc32)c1)c1cc2ccccc2s1`, the inhibition [1] is reported as 77% and the viability at 48 h, 1 µM [2] is reported as 88%.

For `O=C(NCc1cccc(Cn2ccc3ccccc32)c1)c1cc(Br)c[nH]1`, the inhibition [1] was 0% and the viability at 48 h, 1 µM [2] was 100%.

For `COc1ccc2[nH]c(C(=O)NCc3cccc(Cn4cnc5ccccc54)c3)cc2c1`, the viability at 48 h, 1 µM [2] was 55%.

`O=C(CNC(=O)c1ccccc1)NCc1cccc(Cn2cnc3ccccc32)c1` gave an inhibition [1] of 13% and a viability at 48 h, 1 µM [2] of 99%.
